Compound activity: PubChem, several laboratories
Tb MetRS inh: T. brucei MetRS inhibitors, primary screen, biochemical, luminescence; methionyl-tRNA synthetase (Trypanosoma brucei brucei); purified T. brucei MetRS, ATP depletion, Kinase-Glo luminescence; inhibition, % at 11.9 µM; actives 0.4% (n = 360,000);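 active means inhibition above a per-plate cutoff of the control wells' mean inhibition plus 3 SD, cut at about 5.5% in these data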;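 further: 0% = DMSO wells median and 100% = median of wells with control inhibitor compound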
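System: purified T. brucei MetRS enzyme / Detection: Kinase-Glo luciferase luminescence reporting remaining unconsumed ATP / Medium: HEPES buffer with MgCl2, KCl, DTT, spermine, BSA, pyrophosphatase / Replication: singlicate, one well per compound / Evaluation: percent inhibition relative to median high and low control wells / Schedule: 2 h aminoacylation at 25 °C after 15 min preincubation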
Rce1 inhib: yeast Rce1p protease inhibitors, primary screen, biochemical, fluorescence, cell-free homogeneous | CAAX prenyl protease 2 (Saccharomyces cerevisiae (strain ATCC 204508 / S288c)), Q03530 | yeast membranes, quenched prenylated peptide cleavage fluorescence | calls only | actives 0.27% (n = 290,000) | AID 2563, 2010;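 active means fall in fluorescence gain of 50% or more versus controls, with final raw signal at or below 3038400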;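 further: plate controls were neutral control wells for no effect and wells lacking membranes for full effect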
Target sequence (Q03530 whole entry, looked up): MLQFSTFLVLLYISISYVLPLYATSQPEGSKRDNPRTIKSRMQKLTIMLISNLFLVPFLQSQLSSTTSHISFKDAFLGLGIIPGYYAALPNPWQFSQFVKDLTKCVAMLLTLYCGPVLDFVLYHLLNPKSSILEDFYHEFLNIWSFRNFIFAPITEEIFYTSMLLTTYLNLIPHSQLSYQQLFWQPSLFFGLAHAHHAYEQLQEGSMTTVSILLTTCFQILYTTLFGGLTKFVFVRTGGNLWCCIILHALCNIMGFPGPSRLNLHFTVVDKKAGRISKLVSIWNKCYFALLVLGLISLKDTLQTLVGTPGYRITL
Pemphigus Ab inh: inhibitors of pemphigus antibody binding to DSG3, primary screen, biochemical, bead-based, flow cytometry, scFv-GFP; actives 0.48% (n = 310,000); DSG3-coupled beads, scFv-anti-DSG3-GFP binding; active compounds read low; binding (percent of control), % at 10 µM;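 active means binding more than 3 SD below its plate's average and above zero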;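 further: hits lower antibody fragment binding to DSG3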
NadD block: inhibitors of S. aureus NadD, primary screen, biochemical, colorimetric, uHTS; purified NadD enzyme, colorimetric absorbance read-out; AID 602399, 2012; actives 0.78% (n = 360,000); inhibition, % at 20 µM; in the data active means inhibition above about 26%
core dimer inh: inhibitors of HCV core protein dimerization, primary screen, biochemical, TR-FRET, high-throughput; actives 0.33% (n = 300,000); AID 1899, 2009; TR-FRET GST/Flag-core106 dimerization, 1536-well; inhibition, % at 5 µM;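 active means inhibition above the mean of all tested compounds plus 3 SD, set per screening campaign, cut at about 45% in these data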
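test system = GST/Flag-tagged HCV core106 proteins | probe or stimulus = Eu donor and XL665 acceptor anti-tag antibodies | times = compound-protein-antibody incubation 4 h at 22.5 °C | signal = TR-FRET, excitation 340 nm, emission 617 and 671 nm | measure = percent inhibition of core106 dimerization signal | controls = wells lacking GST-core106 and wells with excess unlabelled core106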
TbMetRS confirm: T. brucei MetRS inhibitors, confirmation, biochemical, luminescence; AID 624412, 2012; actives 93% (n = 1,400); T. brucei MetRS enzyme, luminescence (ATP depletion); shares compounds with Tb MetRS inh; inhibition, % at 11.9 µM; in the data active means inhibition above about 7%
Jurkat tox: Jurkat T cell cytotoxicity, cytotoxicity control for T. brucei MetRS inhibitor project, luminescence, high throughput. Jurkat cells viability, ATP luminescence. shares compounds with Tb MetRS inh. inhibition, % at 8.3 µM. actives 12% (n = 1,400); in the data active means inhibition above about 15%;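 further: 0% = vehicle and 100% = reference inhibitor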
Tb MetRS inh FP: T. brucei MetRS inhibitors, orthogonal assay for T. brucei MetRS inhibitor project, biochemical, fluorescence polarization; AID 651607, 2012; inhibition, % at 11.9 µM; shares compounds with Tb MetRS inh; purified T. brucei MetRS; actives 44% (n = 1,400); in the data active means inhibition above about 17%;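 further: 0% = vehicle wells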
* marks the source's active call; other numbers are inactive results; i = inactive; / = no result given. Hits are enriched below; roughly 1.9% of the tested compounds scored in any of these assays.

SMILES | Tb MetRS inh | Rce1 inhib | Pemphigus Ab inh | NadD block | core dimer inh | TbMetRS confirm | Jurkat tox | Tb MetRS inh FP
CSc1nc2ccccc2n1CC(=O)Nc1cc(C(F)(F)F)ccc1N1CCOCC1 | 12.9* | / | 107.1 | -2.9 | 1.1 | 20.8* | 11.8 | 11.3
Cc1cccc(C(=O)N/N=C/C(C)Cc2ccc3c(c2)OCO3)c1 (configuration not stated) | -1.4 | i | 103.9 | 6.3 | -9.8 | / | / | /
CCN(CC)S(=O)(=O)c1cc(C(=O)N(C)CC(=O)Nc2ccc(Cl)cc2)ccc1Cl | 43.4* | i | 123.3 | -9.5 | -6.7 | 57.3* | 1.3 | 23.7*
COc1ccc(CCC2=NCCN2C(CC(C)C)c2nc3ccccc3[nH]2)cc1 (configuration not stated) | 12.4* | / | / | -6.1 | / | 19.9* | 6.8 | 5.3
CCOC(=O)CNC(=O)C1CCCc2c1[nH]c1ccc(Cl)cc21 (configuration not stated) | 12.2* | i | 96.5 | 1.1 | 0.4 | 19.9* | 0.3 | 4.4
Cc1ccccc1OCC(O)Cn1c(NCc2ccco2)nc2c1c(=O)n(C)c(=O)n2C (configuration not stated) | 0.2 | / | 100.0 | -0.7 | 5.2 | / | / | /
O=C(Nc1ccccc1)c1ccc(=O)n(Cc2cccc(Cl)c2)c1 | 42.6* | i | 103.0 | -2.2 | 7.9 | 57.7* | 6.0 | 27.8*
Cc1ccc(C2NC(=NCc3ccccc3)Nc3nc(C)cc(=O)n32)cc1 (configuration not stated) | 7.6* | i | 104.0 | -9.1 | -2.9 | 17.2* | -1.2 | -0.9
Nc1ccc(C(=O)OCc2nc3cc4ccccc4cc3[nH]2)cc1 | 3.4 | i | 76.2 | 3.0 | 1.6 | / | / | /
COc1ccc(CN=C2Nc3ccccc3CS2)cc1 | 7.7* | i | 96.8 | 1.0 | 2.2 | 24.7* | 4.1 | 2.7
CCCCN(C)C(=O)c1nc2ccccn2c1CN1CCN(c2cnccn2)CC1 | -0.3 | i | 103.7 | 7.0 | 0.8 | / | / | /
CC(=O)N(CCC(Cc1ccccc1)c1ccco1)Cc1ccco1 (configuration not stated) | 0.3 | i | 90.6 | -1.2 | 5.9 | / | / | /
O=C(CSc1nnc(Cc2ccc(Cl)cc2)o1)Nc1ccccc1 | 7.5* | i | 101.2 | -6.6 | -1.6 | 13.7* | 0.7 | 9.7
CCCCCCCCC1=NCCc2c1[nH]c1ccccc21 | 49.4* | i | 103.6 | 12.6 | -5.4 | 70.4* | 32.7* | 47.3*
Cc1ccc(CCN2CC(C(=O)NCCCN(C)Cc3ccccc3)CC2=O)cc1 (configuration not stated) | -0.3 | i | 100.2 | 3.7 | -2.6 | / | / | /
C[C@H](CO)N1C[C@H](C)[C@@H](CN(C)C(=O)Nc2ccccc2)Oc2ccc(NS(=O)(=O)c3cn(C)cn3)cc2C1=O | -0.7 | / | 95.5 | -3.4 | / | / | / | /
COc1cccc(N=c2oc3c(C)ncc(CO)c3cc2C(=O)Nc2ccccc2OC)c1 | / | i | / | / | / | / | / | /
COC(=O)c1cc(COC(=O)c2ccc(OC)c(S(=O)(=O)N3CCCC3)c2)oc1C | -1.1 | i | / | -21.3 | / | / | / | /
COc1cc([N+](=O)[O-])ccc1NC(=O)CSc1ccccn1 | -0.3 | i | 108.8 | -1.2 | 6.6 | / | / | /
O=C(/C(=C/c1ccc(Cl)cc1)c1nc2ccccc2[nH]1)c1cccs1 | 0.1 | i | 98.6 | 5.6 | 17.0 | / | / | /
O=c1c(-c2ccccc2)c[nH]n1-c1cccc([N+](=O)[O-])c1 | -0.4 | i | 76.6 | -1.8 | -19.8 | / | / | /
O=C(CCN1C(=O)/C(=C/c2ccccc2)SC1=S)NC1CCS(=O)(=O)C1 (configuration not stated) | -0.4 | i | 99.0 | -8.6 | -2.4 | / | / | /
O=c1[nH]c(Cc2cccc(C(F)(F)F)c2)nc2ccccc12 | 51.1* | i | 96.7 | -3.1 | 3.4 | 55.5* | -4.5 | 26.7*
CCn1c(SCC(=O)c2c[nH]c3ccccc23)nc2cc(S(=O)(=O)N3CCOCC3)ccc21 | 17.7* | i | 123.7 | 27.6 | 10.0 | 81.6* | 2.5 | 60.2*
O=Cc1ccc(-c2ccc([N+](=O)[O-])cc2Cl)o1 | 6.5* | / | 97.5 | 2.8 | / | 12.0* | -4.0 | 6.6
SMILES | Tb MetRS inh | Rce1 inhib | Pemphigus Ab inh | NadD block | core dimer inh | TbMetRS confirm | Jurkat tox | Tb MetRS inh FP
C(=N\Nc1nc2ccccc2[nH]1)/c1cccc2nccnc12 | 5.9* | i | 96.2 | -0.7 | -21.6 | 9.9* | 95.8* | 25.5*
O=C(NCc1cccc(F)c1)c1cccc2c1C(=O)c1ccc(N3CCOCC3)cc1S2(=O)=O | 0.6 | / | 100.1 | 7.6 | / | / | / | /
Cc1ccc(-c2cnc(C(O)c3cc(F)cc(Cl)c3)[nH]2)cc1 (configuration not stated) | 10.4* | / | / | 1.6 | / | 39.4* | 1.7 | 14.5
O=c1[nH]c(CSc2ncnc3sccc23)nc2cc(C(F)(F)F)ccc12 | 0.6 | i | 101.1 | -4.2 | 10.3 | / | / | /
Cc1cc(N2C(=O)C(O)=C(C(=O)c3ccco3)C2c2ccc(Cl)cc2)no1 (configuration not stated) | 6.1* | i | 87.8 | 11.6 | 4.5 | 3.8 | 6.0 | -3.4
O=C(CCC1CCCCC1)NCCN1C2=NC[C@H](Cc3ccc(O)cc3)N2C[C@H]1Cc1ccc(O)cc1 | -0.4 | i | 107.5 | 7.3 | -1.6 | / | / | /
COCCNC(=S)N(CCO)Cc1cc2cc3c(cc2[nH]c1=O)OCCO3 | 1.8 | i | 99.8 | 14.9 | 2.4 | / | / | /
CC(C)C[C@@H](CN1CCC[C@@H]1CN1C(=S)NC[C@@H]1Cc1ccccc1)N1C[C@H](Cc2ccc(O)cc2)N(CCc2ccccc2)C1=S | -0.7 | / | / | 19.3 | / | / | / | /
CC(=O)c1ccc(N2CCN(C(=O)CCCn3c(=O)[nH]c4ccc(Br)cc4c3=O)CC2)cc1 | 84.4* | i | 98.2 | 3.2 | 7.6 | 104.0* | 3.7 | 87.1*
CC(C(=O)Nc1ccc(O)cc1)c1cccc(C(=O)c2ccccc2)c1 (configuration not stated) | 21.8* | i | 102.0 | -7.6 | 3.6 | 30.1* | 18.8* | 31.3*
CCc1nnc(N/N=C\c2ccc(OC(C)=O)c(OC)c2)n1N | 6.6* | i | 101.7 | -2.0 | -4.2 | 4.3 | 4.0 | 4.4
Cc1cc(C)cc(N(CC(=O)Nc2ccc(Br)cc2)S(=O)(=O)c2c(C)[nH]c(=O)[nH]c2=O)c1 | 49.0* | i | 101.6 | 7.1 | 5.5 | 75.8* | -1.1 | 45.3*
COCCN1CC(=O)N2C(c3cccc(OC)c3)c3[nH]c4ccccc4c3C[C@H]2C1=O (some centres not stated) | 11.4* | i | 107.3 | -2.5 | -4.4 | 24.3* | -0.4 | 7.0
CCc1ccc(S(=O)(=O)/N=C2\C=C(Nc3ccc(O)cc3)C(=O)c3ccccc32)cc1 | 0.4 | i | 96.9 | 12.3 | -3.1 | / | / | /
Cc1cnc(CNC(=O)C2CCC(=O)N(Cc3ccc(Cl)cc3)C2)[nH]1 (configuration not stated) | 31.7* | i | 102.2 | -6.6 | 7.0 | 68.6* | -0.7 | 35.6*
